Compound activity: PubChem BioAssay, Sanford-Burnham Center for Chemical Genomics
Most compounds without a hit are left out; they make up all but 2% or so of the library.
LMPTP block: LMPTP phosphatase inhibitors, primary screen, biochemical, fluorescence intensity, uHTS; recombinant LMPTP-A, OMFP fluorogenic substrate; inhibition, % at 20 µM; actives 0.22% (n = 360,000);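 active = compounds that cut the enzyme signal by at least half of the control window in the single-dose screen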;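 note: plate controls were DMSO wells with enzyme plus substrate for no effect and substrate without enzyme for full effect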
Target sequence (P24666 whole entry, looked up): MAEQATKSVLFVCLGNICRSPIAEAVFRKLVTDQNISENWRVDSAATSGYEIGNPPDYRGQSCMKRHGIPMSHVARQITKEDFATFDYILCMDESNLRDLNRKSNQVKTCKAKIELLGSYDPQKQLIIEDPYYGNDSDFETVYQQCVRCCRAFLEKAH
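test system = LMPTP-A | amount = 0.625 nM LMPTP-A final | reagent = fluorogenic phosphatase substrate OMFP at 400 µM final | incubation = 50 min at room temperature | benchmarks = no-enzyme low control, uninhibited high control | medium = Bis-Tris pH 6.0, DTT, detergent | signal = fluorescence intensity of OMFP turnover product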
CSN inh: inhibitors of CSN-mediated cullin deneddylation, primary screen, biochemical, fluorescence polarization, uHTS; COP9 signalosome complex subunit 5 (Homo sapiens), Q92905; Purified CSN, SCF-Nedd8-OG deneddylation; inhibition, % at 12.5 µM; actives 0.38% (n = 360,000);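 active = pattern-corrected inhibition above about 35%, with an unprinted fluorescence ratio check between 0.5 and 1.5, limit read from the data, passing the limit was not always enough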;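 note: 0% = enzyme with substrate and 100% = substrate without enzyme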
Target sequence (Q92905 whole entry, looked up, one chain of several): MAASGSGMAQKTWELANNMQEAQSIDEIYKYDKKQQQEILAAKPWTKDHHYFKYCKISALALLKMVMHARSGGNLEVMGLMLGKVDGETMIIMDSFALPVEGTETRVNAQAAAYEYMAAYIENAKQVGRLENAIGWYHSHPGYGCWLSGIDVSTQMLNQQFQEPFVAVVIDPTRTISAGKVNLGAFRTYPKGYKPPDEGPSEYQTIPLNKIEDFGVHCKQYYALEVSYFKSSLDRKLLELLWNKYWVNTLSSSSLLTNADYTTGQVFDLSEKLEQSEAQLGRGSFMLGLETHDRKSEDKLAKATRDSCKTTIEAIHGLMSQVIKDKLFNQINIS
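Test system: purified human Csn5 enzyme expressed in HEK293T cells. Amount: 0.24 nM enzyme. Reagent: SCFSkp2-Nedd8OG substrate at 10 nM final. Schedule: 90 min incubation of compound, enzyme and substrate at room temperature. Detection: fluorescence polarization. Read-out: % inhibition of substrate cleavage by Csn5.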
SUMO1-SIM PPI: modulators of SUMO1 protein-protein interactions, primary screen, biochemical, uHTS; inhibition, % at 20 µM; SUMO1 binding to a labelled peptide, TR-FRET, 1 h; Small ubiquitin-related modifier 1 (Homo sapiens), P63165; AID 602429, 2012; actives 0.33% (n = 360,000); in the data active = inhibition above about 37%
Target sequence (P63165 whole entry, looked up): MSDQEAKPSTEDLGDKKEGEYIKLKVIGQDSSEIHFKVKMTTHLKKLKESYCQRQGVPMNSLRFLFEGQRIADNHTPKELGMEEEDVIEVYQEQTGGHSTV
STEP inh: STEP phosphatase inhibitors, primary screen, biochemical, fluorescence intensity, uHTS; Tyrosine-protein phosphatase non-receptor type 5 (Homo sapiens), P54829; recombinant STEP, OMFP fluorogenic substrate; inhibition, % at 20 µM; actives 0.25% (n = 360,000); AID 588621, 2011;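 active = inhibition at 20 µM, scaled per plate between control wells, above about 37%, limit read from the data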;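 note: 0% = DMSO with enzyme and substrate and 100% = substrate only without enzyme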
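System: isolated STEP enzyme; schedule: 20 min enzyme reaction at room temperature, protected from light; medium: Bis-Tris buffer pH 6.0, 2.5 mM DTT, 0.005% Tween 20; signal: fluorescence, 480/540 nm; dosing: single compound dose of 20 µM, 1% DMSO final; also added: OMFP substrate, 25 µM final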
DNMT1 block: human DNMT1 methyltransferase inhibitors, primary screen, biochemical, molecular beacon, fluorescence, HinP1I cleavage, uHTS. inhibition (reported as % activation of signal), % at 10 µM. DNA (cytosine-5)-methyltransferase 1 (Homo sapiens), P26358. actives 0.83% (n = 360,000). AID 588458, 2011; in the data active = inhibition above about 50%
Scp1 inh: Scp-1 phosphatase inhibitors, primary screen, biochemical, colorimetric, uHTS. Recombinant Scp1, phosphopeptide, malachite green phosphate absorbance. inhibition, % at 20 µM. actives 0.88% (n = 340,000). AID 493091, 2011;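 active = inhibition above about 50% at 20 µM, limit read from the data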;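 note: plate controls were DMSO wells with enzyme for no effect and wells lacking enzyme for full effect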
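System: truncated SCP-1 phosphatase (76-261aa); medium: Tris acetate buffer pH 5.5 with MgCl2 and Tween-20; incubation: 45 min room-temperature reaction, 5 min colour, 30 min stabiliser; compound: single 20 µM dose, 1% DMSO; reagent: Phosphorylated 17-residue peptide substrate; read-out: % inhibition at 20 µM; technique: colorimetric free-phosphate detection, absorbance 630 nm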
Scp1 confirm: Scp-1 phosphatase inhibitors, retest, confirmation, biochemical, colorimetric, single concentration. shares compounds with Scp1 inh. inhibition, % at 20 µM. actives 61% (n = 2,500). recombinant SCP-1 catalytic domain, phosphate release, malachite green absorbance;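 note: plate controls were DMSO with enzyme for no effect and buffer wells lacking enzyme for full effect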
Scp-1 MG ctr: colorimetric readout interference by compounds, confirmation, artefact control for Scp-1 inhibitor project, biochemical, single concentration. shares compounds with Scp1 inh. Colorimetric interference counterscreen, malachite green absorbance 630 nm. apparent inhibition (interference), % at 20 µM. 2,500 tested, under 10 active. AID 540313, 2011;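 note: compounds added after enzyme reaction finished so only phosphate colour detection is probed; plate controls were DMSO wells with completed Scp-1 reaction for no effect and substrate wells lacking enzyme for full effect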
Scp1 DSF: Scp-1 binding by thermal shift, confirmation, orthogonal assay for Scp-1 inhibitor project, biophysical, differential scanning fluorimetry; shares compounds with Scp1 inh; Recombinant SCP1, Sypro Orange thermal shift Tm; thermal shift relative to vanadate control, % at 40 µM; actives 25% (n = 1,500); AID 540329, 2011;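 active = substances whose mean melting-temperature shift, as a percentage of the reference inhibitor's shift, reaches about 5.3%, limit read from the data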;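 note: 0% = Tm of DMSO wells and 100% = Tm with sodium orthovanadate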
Beacon interf DR: spectral interference with molecular beacon fluorescence, dose response, artefact control for DNMT1 inhibitor project, biochemical, fluorescent molecular beacon; shares compounds with DNMT1 block; spectral interference counter-screen; IC50, µM; 200 tested, under 10 active; AID 602382, 2012; call rule not given here
DNMT1 inh conf: DNMT1 methyltransferase inhibitor retest, confirmation, biochemical, molecular beacon, fluorescence, single concentration; inhibition, % at 10 µM; AID 602385, 2012; actives 8% (n = 2,300); shares compounds with DNMT1 block; DNMT1 molecular beacon HinP1I cleavage;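 active = average inhibition of at least 30% in the single-concentration confirmation test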
Beacon interf: shows spectral interference in the DNMT1 beacon assay; actives 1% (n = 2,300); activation (fluorescence interference), % at 10 µM; DNMT1 molecular beacon spectral interference counterscreen, fluorescence 485/520; AID 602387; shares compounds with DNMT1 block;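 active = activation of at least 30% at 10 µM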;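 note: DNMT1 catalytic domain with a HinP1I cleavage step and a FAM/dabcyl DNA beacon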
Starred values were filed as active, the others as inactive; / = no result shown.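 Rule for the calls, unless noted: active = inhibition of at least 30% at 20 µM; inactive = the rest.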

SMILES	LMPTP block	CSN inh	SUMO1-SIM PPI	STEP inh	DNMT1 block	Scp1 inh	Scp1 confirm	Scp-1 MG ctr	Scp1 DSF	DNMT1 inh conf	Beacon interf	others
Cc1ccc(/C=c2\sc3nc(-c4ccccc4Br)nn3c2=O)o1	35	50*	24	11	104*	92*	61*	-21	9.2*	4	2
Cn1c(N)c(C(=O)COC(=O)c2cc(-c3ccco3)nc3ccccc23)c(=O)n(C)c1=O	62*	46	31	8	110*	73*	67*	-14	15*	31*	0	Beacon interf DR=>99
O=C1Nc2ccc(S(=O)(=O)NCc3ccccn3)c3cccc1c23	13	10	-9	16	54*	86*	61*	-6	-8	1	4
O=C(N/N=C/c1ccc([N+](=O)[O-])o1)c1cn2ccc3ccccc3c2n1	7	9	29	-1	55*	80*	-11	-16	/	3	-2
O=C(Nc1ccccn1)c1csc2c1CCCC2	0	-2	11	2	3	-2	/	/	/	/	/
C#CCSc1nc2sc3c(c2c(=O)n1C)CCC3	14	11	13	93*	61*	75*	48*	-18	-26	0	-4
Cc1cccc(NC(=O)CNC(=O)c2cccc(-n3cccc3)c2)c1C	17	32	34	9	87*	73*	75*	-7	-3	21	1
O=C(Cc1c(F)cccc1Cl)OCN1C(=O)c2ccccc2C1=O	-1	-5	-1	-3	2	-10	/	/	/	/	/
O=C(Cc1cccs1)Nc1nnc(Cc2ccccc2)s1	42	18	5	12	99*	82*	76*	-8	4	8	2
O=C(Nc1cccnc1Cl)c1cc2c(s1)-c1ccccc1OC2	0	8	-7	-3	12	-6	/	/	/	/	/
Cc1ccccc1CSCC(=O)NC(=O)NCc1ccco1	12	11	6	7	76*	56*	73*	-7	-15	0	5
CCc1ccc(NC(=O)c2cnc3scc(C)n3c2=O)cc1	1	6	4	-1	-1	-15	/	/	/	/	/
O=C(O)CSc1nc2sc3c(c2c(=O)n1Cc1ccccc1)CCCCC3	1	0	8	2	3	-16	/	/	/	/	/
CC1CCCCC12NC(=O)N(CC(=O)N1CCN(S(=O)(=O)c3ccc(Cl)s3)CC1)C2=O (stereo not drawn)	0	1	0	-4	-2	/	/	/	/	/	/
CCC1CCCCN1C(=O)Nc1cc(Cl)ccc1OC (stereo not drawn)	1	1	0	-2	0	-4	/	/	/	/	/
CCOC(=O)c1cc(-c2ccc(/C=C3/C(=O)N(c4ccc(C(=O)O)cc4)N=C3C)o2)ccc1Cl	20	31	36	8	30	12	/	/	/	/	/
Cc1ccc(C(=O)N2CCN(c3ccc4c(c3)C3CC4CCN3C(=O)OCc3ccccc3)CC2)cc1 (stereo not drawn)	10	-4	6	3	-3	/	/	/	/	/	/
Cc1ccc(NC(=O)CN2C(=O)N/C(=C/c3cc(C)n(-c4cccc(C(=O)O)c4)c3C)C2=O)cc1	7	33	30	18	84*	59*	66*	-10	6.9*	10	-1
O=[N+]([O-])c1ccc(/C=N/Nc2nc3ccccc3o2)cc1	42	8	6	34	56*	50*	56*	-12	5	6	0
O=C(OCc1cc(=O)n2c(n1)sc1ccccc12)c1ccc(O)cc1O	13	10	4	3	70*	78*	60*	-12	0	6	-7
Cc1ccc(S(=O)(=O)N2CCOCC2)cc1NC(=O)CN1C(=O)NC(C)(c2ccc(Cl)cc2Cl)C1=O (stereo not drawn)	-1	2	0	2	-2	-4	/	/	/	/	/
Cc1cc(/C=C(/C#N)c2nc3ccccc3[nH]2)c(C)n1-c1cc(C(=O)O)cc(C(=O)O)c1	3	21	28	24	77*	59*	53*	-8	4	8	-2
Nc1[nH]n(-c2ccccc2)c(=O)c1N=Nc1ccccc1[N+](=O)[O-]	0	0	-10	-1	-3	-5	/	/	/	/	/
Cc1noc(C)c1NC(=O)N(C)C[C@@H]1Oc2ccc(NS(=O)(=O)c3c(C)noc3C)cc2C(=O)N([C@H](C)CO)C[C@H]1C	-1	1	2	3	12	14	/	/	/	/	/
CN(C)c1ccc(/C=C2\SC(=O)N(CC(O)Cn3c4ccccc4c4ccccc43)C2=O)cc1 (stereo not drawn)	4	-6	-1	0	-8	-1	/	/	/	/	/
Cc1ccc(NC(=O)CCc2nc3sc4c(c3c(=O)[nH]2)CCCC4)nc1	6	16	21	3	50*	62*	66*	-11	9.0*	4	3
